# An excerpt weighted towards active compounds, which were near 3.7% of everything screened.
# KCNQ1 act: human KCNQ1 channel potentiation or activation; AID 2648; actives 0.35% (n = 310,000); B-score at 10 µM; CHO-K1 KCNQ1, thallium flux FluxOR fluorescence; hits give high values;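 active means fluorescence ratio B-score, a plate-corrected score, at least three library SD, with initial intensity B-score within 5 SD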
#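 System: CHO-K1 cells stably expressing KCNQ1 / Medium: assay buffer for compound exposure, DMSO matched across wells / Reagent: thallium- and potassium-containing depolarizing buffer / Compound: one concentration, matched DMSO / Incubation: 20 min compound pretreatment at room temperature / Measured by: kinetic FluxOR fluorescence, 10 s baseline plus 110 s post-stimulus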
# KCNK3 block: human KCNK3 channel inhibition, primary screen | O14649 | CHO-KCNK3 thallium flux, FluxOR fluorescence; hits give low values | B-score at 10 µM | actives 0.84% (n = 340,000) | AID 602410;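 active means B-score under library mean minus 4 SD, starting fluorescence ratio at most library mean plus 5 SD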;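 further: more negative B-score means stronger inhibition of thallium flux through KCNK3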
# hERG protect: compounds protecting human hERG from proarrhythmic drug block; Q12809; CHO-hERG, FluxOR thallium flux, dofetilide IC70 present; activation (rescue from dofetilide block), less the hit threshold, % at 10 µM; actives 0.51% (n = 310,000); AID 1511;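 active means activation above the mean of controls blocked by dofetilide plus 5 SD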;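 further: thallium influx through hERG after potassium depolarization seen as dye fluorescence rise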
# KCNQ1 block: inhibitors of human KCNQ1 potassium channel; P51787; actives 1.3% (n = 310,000); CHO-K1 KCNQ1, FluxOR thallium flux fluorescence; hits give high values; B-score at 10 µM;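 active means compounds whose thallium flux B-score, printed positive for inhibition, exceeds three library SD while starting fluorescence stays within three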;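 further: channel opened by potassium depolarization with thallium stimulus after 20 min compound exposure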
# KCNK9 block: blocks the human KCNK9 two-pore domain potassium channel; HEK293 KCNK9, FluxOR thallium flux fluorescence; hits give low values; B-score at 10 µM; actives 1.2% (n = 310,000); AID 488922;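 active means ratio B-score over 3 SD below the library mean, with starting fluorescence within 5 SD of its mean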;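 further: negative B-score means less thallium flux so channel inhibition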
# Kir21 inh: Kir2.1 (mouse) channel inhibition; P35561; HEK293-Kir2.1, FluxOR thallium flux fluorescence; hits give low values; B-score at 10 µM; actives 0.85% (n = 310,000);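 active means fluorescence ratio B-score at or below minus 3 SD of library scores, with starting-brightness B-score within 2 SD, cut at about -4.2 in these data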;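 further: channel flux triggered by added potassium and thallium sulfate stimulus; B-score of peak minus minimum fluorescence over baseline after thallium stimulus; more negative B-score means stronger Kir2.1 block with less thallium influx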
# KCNK3 confirm: confirmation of human KCNK3 two-pore domain potassium channel inhibitors; shares compounds with KCNK3 block; CHO-KCNK3 thallium flux, FluxOR fluorescence; 0% buffer, 100% carvedilol maximal block; ratio percent of control, % at 10 µM; actives 99% (n = 2,400);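 active means ratio percent of control, averaged over triplicates, above buffer control mean plus 5 SD, cut at about 64% in these data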;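 further: ratio is the fluorescence rise from min to max over baseline after thallium stimulus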
# KCNK3 uninduced: counter-screen for KCNK3 inhibitors: effect in non-induced cells | AID 651747 | thallium flux ratio (lower = more inhibition) at 10 µM | shares compounds with KCNK3 block | actives 40% (n = 2,400) | non-induced KCNK3 parental cells, FluxOR thallium flux; hits give low values;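 active means thallium flux ratio, averaged over three wells, more than 5 SD below the buffer control mean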;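 further: host cells are CHO cells without KCNK3 induction; ratio is peak minus trough fluorescence over baseline then normalized to buffer controls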
# The depositor's hits bear a star; i = inactive; . = no result shown.
SMILES,KCNQ1 act,KCNK3 block,hERG protect,KCNQ1 block,KCNK9 block,Kir21 inh,KCNK3 confirm,KCNK3 uninduced
Cc1noc(C)c1COc1ccccc1C(=O)NC1CCC(C)CC1 (stereo not drawn),i,-10*,-14,i,i,-1.5,106*,i
Cc1cccc(OCc2nnc(SCC(=O)N(c3ccccc3)C3CCS(=O)(=O)C3)o2)c1 (stereo not drawn),.,i,.,.,.,.,.,.
COc1ccc(C2c3ccc(O)cc3Oc3ncn(Cc4ccccc4)c(=N)c32)cc1OC (stereo not drawn),i,-8.9*,-14,i,i,0.27,75*,i
N#Cc1ccc(N2Cc3ccccc3C2=NC(=O)c2cccnc2Cl)cc1,i,i,-8,i,i,2.1,.,.
NS(=O)(=O)c1cccc(NC(=O)COC(=O)CNC(=O)c2ccc(-c3ccccc3)cc2)c1,.,i,.,.,.,.,.,.
C1=NN(c2ccccc2)C=NN1c1ccccc1,.,i,.,.,.,.,.,.
O=C(COC(=O)c1ccccc1-c1ccccc1[N+](=O)[O-])c1ccccc1,i,-11*,-4,i,i,2.9,92*,i
CCn1nnc(NC(=O)COc2ccc(C3CCCCC3)cc2)n1,i,-9.7*,-15,i,i,0.54,94*,0.16*
CN(C)CCCNC(=O)/C(=C\c1ccc(-c2ccc(Br)cc2)o1)NC(=O)c1ccccc1,i,i,-18,i,i,-1.9,.,.
CN(CCOc1ccc(Cl)cc1)C(=O)c1cc(-c2ccco2)nc2ccccc12,i,-10*,-32,i,i,0.85,117*,0.13*
OCc1c(OCc2cccc(F)c2)ccc2ccccc12,i,-9.5*,-7,i,i,1.1,97*,i
O=C(NCCN1CCOCC1)c1ccc(Cl)c(S(=O)(=O)N2CCOCC2)c1,i,i,-7,i,i,0.89,.,.
COc1ccc2cc(C(C)=O)c(=O)oc2c1,i,i,-3,i,i,0.65,.,.
C#CCN1C(C)=C(C(=O)OC)C(c2cccc([N+](=O)[O-])c2)C(C(=O)OCC)=C1C (stereo not drawn),.,-12*,.,.,.,.,109*,i
COc1ccc(C(=O)CC(=O)C(=O)Nc2ccccc2OC)cc1,i,i,1,i,i,-1.1,.,.
CCC(=O)Nc1ccccc1C(=O)OCc1ccc(C(=O)c2ccccc2)cc1,i,-9.3*,-14,i,i,1.5,98*,i
CN(C)c1oc(-c2ccccc2Cl)nc1S(=O)(=O)c1ccccc1,i,-9.3*,-8,i,i,-0.27,108*,i
Cc1noc(/C=C/c2cccs2)c1S(=O)(=O)N1CCC(C(=O)NCCCN2CCCC(C)C2)CC1 (stereo not drawn),i,i,-13,i,i,-4.5,.,.
CCNc1nc(C#N)nc2c1ncn2-c1cc(F)cc(F)c1,.,i,.,.,.,.,.,.
COCCC(=O)N1CCCC(C(=O)c2ccc3c4c(cccc24)CC3)C1 (stereo not drawn),i,-11*,-8,i,i,0.57,86*,0.15*
CCOC(=O)c1c(O)c(Cl)c(C)[nH]c1=O,i,i,-9,i,i,1.1,.,.
O=C(Cc1cccc2ccccc12)Nc1ccccc1Br,i,i,-2,i,i,0.97,.,.
CCCCCn1c(N)c(-c2nc3ccccc3s2)c2c([N+](=O)[O-])nn(C)c(=O)c21,i,-11*,-43,11*,i,-0.01,102*,0.15*

# Screening data from PubChem.
